Measured values taken from ChEMBL document CHEMBL5653622 (Oncotarget, 2016).
The source made the active and inactive calls. The calls are words filed in the database; no cut-off is given here.

Legend:
[1] = biological target: Mitogen-activated protein kinase 13 (Homo sapiens) (UniProt O15264); assay: Inhibition of human p38d MAPK assessed as remaining activity at 10 uM in presence of ATP by radiometric kinase assay relative to control
[2] = biological target: Serine/threonine-protein kinase STK11 (Homo sapiens) (UniProt Q15831); assay: Inhibition of human LKB1 assessed as remaining activity at 10 uM in presence of ATP by radiometric kinase assay relative to control
Mus musculus = assay: In vivo inhibition of CHK1 in CRTac:Ncr-Fox1 mouse xenografted with human HT-29 cells assessed as reduction of phosphorylation of CHK1 on S317 at 50 to 100 mg/kg, po administered for 24 hrs by Western blotting analysis; type: functional, organism-based; conditions: dose 50-100 mg/kg
Method in brief: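 HT29 s.c. xenografts in female athymic nude mice. Single gemcitabine dose 100mg/kg i.v. on day 0, then one inhibitor dose 50 or 100mg/kg p.o. (DPTW vehicle) 24h later. Tumors taken 24h after the last dose, western blotted, and signals quantified by normalizing to GAPDH.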

[3] = biological target: MAP/microtubule affinity-regulating kinase 3 (Homo sapiens, UniProt P27448); assay: Inhibition of human MARK3 assessed as remaining activity at 10 uM in presence of ATP by radiometric kinase assay relative to control
[4] = biological target: Mitogen-activated protein kinase 12 (Homo sapiens) (UniProt P53778); assay: Inhibition of human p38g MAPK assessed as remaining activity at 10 uM in presence of ATP by radiometric kinase assay relative to control
[5] = biological target: Mitogen-activated protein kinase 9 (Homo sapiens) (UniProt P45984); assay: Inhibition of human JNK2 assessed as remaining activity at 10 uM in presence of ATP by radiometric kinase assay relative to control
[6] = biological target: Ephrin type-B receptor 2 (Homo sapiens) (UniProt P29323); assay: Inhibition of human EPH-B2 assessed as remaining activity at 10 uM in presence of ATP by radiometric kinase assay relative to control
[7] = biological target: Receptor-interacting serine/threonine-protein kinase 2 (Homo sapiens) (UniProt O43353); assay: Inhibition of human RIPK2 assessed as remaining activity at 10 uM in presence of ATP by radiometric kinase assay relative to control
[8] = biological target: MAP kinase-activated protein kinase 5 (Homo sapiens) (UniProt Q8IW41); assay: Inhibition of human PRAK assessed as remaining activity at 10 uM in presence of ATP by radiometric kinase assay relative to control
[9] = biological target: Ephrin type-B receptor 1 (Homo sapiens) (UniProt P54762); assay: Inhibition of human EPH-B1 assessed as remaining activity at 10 uM in presence of ATP by radiometric kinase assay relative to control
[10] = biological target: Ephrin type-B receptor 4 (Homo sapiens) (UniProt P54760); assay: Inhibition of human EPH-B4 assessed as remaining activity at 10 uM in presence of ATP by radiometric kinase assay relative to control
[11] = Toxicity in Emu-Myc driven transgenic mouse transplant model of B-cell lymphoma assessed as change in water consumption at 150 mg/kg, po administered for 9 days; type: organism-based; conditions: in vivo, 216 h, time 9 day
[12] = biological target: Receptor tyrosine-protein kinase erbB-4 (Homo sapiens) (UniProt Q15303); assay: Inhibition of human HER4 assessed as remaining activity at 10 uM in presence of ATP by radiometric kinase assay relative to control
[13] = Toxicity in CRTac:Ncr-Fox1 mouse xenografted with human HT-29 cells assessed as body weight at 12.5 mg/kg, po administered for 16 days in presence of gemcitabine relative to control; type: organism-based; conditions: in vivo, 384 h, time 16 day
[14] = biological target: Serine/threonine-protein kinase PLK1 (Homo sapiens) (UniProt P53350); assay: Inhibition of human PLK1 assessed as remaining activity at 10 uM in presence of ATP by radiometric kinase assay relative to control
HT-29 = assay: Induction of apoptosis in human HT-29 cells assessed as increased in cleaved PARP in presence of gemcitabine by Western blotting analysis; type: functional, cell-based
[15] = biological target: Tyrosine-protein kinase Lck (Homo sapiens) (UniProt P06239); assay: Inhibition of human Lck assessed as remaining activity at 10 uM in presence of ATP by radiometric kinase assay relative to control
Homo sapiens [16] = species on record: Homo sapiens; assay: Inhibition of human AMPK assessed as remaining activity at 10 uM in presence of ATP by radiometric kinase assay relative to control
[17] = biological target: Dual specificity protein kinase CLK2 (Homo sapiens, UniProt P49760); assay: Inhibition of human CLK2 assessed as remaining activity at 10 uM in presence of ATP by radiometric kinase assay relative to control
[18] = biological target: Mitogen-activated protein kinase 14 (Homo sapiens) (UniProt Q16539); assay: Inhibition of human p38a MAPK assessed as remaining activity at 10 uM in presence of ATP by radiometric kinase assay relative to control
Homo sapiens [19] = species on record: Homo sapiens; assay: Inhibition of human AMPK at 10 uM in presence of ATP by radiometric kinase assay relative to control
[20] = AUC (0 to t) in BALB/C mouse spleen at 10 mg/kg, po by LC/MS-MS analysis; type: ADME, organism-based
[21] = biological target: Serine/threonine-protein kinase PAK 6 (Homo sapiens) (UniProt Q9NQU5); assay: Inhibition of human PAK6 assessed as remaining activity at 10 uM in presence of ATP by radiometric kinase assay relative to control
[22] = biological target: Serine/threonine-protein kinase MARK2 (Homo sapiens) (UniProt Q7KZI7); assay: Inhibition of human MARK2 assessed as remaining activity at 10 uM in presence of ATP by radiometric kinase assay relative to control
[23] = Toxicity in Emu-Myc driven transgenic mouse transplant model of B-cell lymphoma assessed as reduction in weight of lung at 150 mg/kg, po administered for 9 days; type: organism-based; conditions: in vivo, 216 h, time 9 day
[24] = biological target: Vascular endothelial growth factor receptor 1 (Homo sapiens, UniProt P17948); assay: Inhibition of VEGFR1 (unknown origin) by FRET based Z-LYTE kinase assay
[25] = biological target: Misshapen-like kinase 1 (Homo sapiens) (UniProt Q8N4C8); assay: Inhibition of human MINK1 assessed as remaining activity at 10 uM in presence of ATP by radiometric kinase assay relative to control
[26] = biological target: Protein kinase C zeta type (Homo sapiens) (UniProt Q05513); assay: Inhibition of human PKCz assessed as remaining activity at 10 uM in presence of ATP by radiometric kinase assay relative to control
[27] = biological target: Mitogen-activated protein kinase kinase kinase 1 (Homo sapiens) (UniProt Q13233); assay: Inhibition of human MEKK1 assessed as remaining activity at 10 uM in presence of ATP by radiometric kinase assay relative to control
[28] = biological target: Ribosomal protein S6 kinase alpha-1 (Homo sapiens, UniProt Q15418); assay: Inhibition of human RSK1 assessed as remaining activity at 10 uM in presence of ATP by radiometric kinase assay relative to control

Ephrin type-B receptor 1 (Homo sapiens), sequence (P54762 whole entry): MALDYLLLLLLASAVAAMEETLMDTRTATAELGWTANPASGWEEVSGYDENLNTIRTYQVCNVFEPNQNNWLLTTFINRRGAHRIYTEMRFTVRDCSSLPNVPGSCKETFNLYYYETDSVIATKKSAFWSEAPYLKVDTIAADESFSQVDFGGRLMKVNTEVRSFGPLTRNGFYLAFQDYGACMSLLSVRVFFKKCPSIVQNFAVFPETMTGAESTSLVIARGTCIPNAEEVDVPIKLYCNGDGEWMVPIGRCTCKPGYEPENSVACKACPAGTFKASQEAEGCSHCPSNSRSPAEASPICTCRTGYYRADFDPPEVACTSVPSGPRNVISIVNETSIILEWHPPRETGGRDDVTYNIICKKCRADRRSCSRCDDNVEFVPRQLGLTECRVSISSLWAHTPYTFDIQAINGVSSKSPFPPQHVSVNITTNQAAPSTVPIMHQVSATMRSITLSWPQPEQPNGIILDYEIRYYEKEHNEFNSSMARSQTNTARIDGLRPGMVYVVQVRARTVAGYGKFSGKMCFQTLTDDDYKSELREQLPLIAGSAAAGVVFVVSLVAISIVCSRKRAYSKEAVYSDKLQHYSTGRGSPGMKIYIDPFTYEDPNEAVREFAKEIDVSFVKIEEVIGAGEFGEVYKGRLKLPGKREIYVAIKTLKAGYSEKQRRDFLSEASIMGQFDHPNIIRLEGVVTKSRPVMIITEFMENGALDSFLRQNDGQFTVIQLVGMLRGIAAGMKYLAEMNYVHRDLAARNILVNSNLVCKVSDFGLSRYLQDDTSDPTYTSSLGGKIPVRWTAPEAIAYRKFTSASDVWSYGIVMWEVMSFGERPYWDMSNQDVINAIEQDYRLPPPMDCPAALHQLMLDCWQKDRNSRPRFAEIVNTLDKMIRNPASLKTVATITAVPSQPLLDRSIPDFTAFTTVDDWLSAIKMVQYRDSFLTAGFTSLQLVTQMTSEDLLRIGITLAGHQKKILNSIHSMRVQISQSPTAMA
Mitogen-activated protein kinase 12 (Homo sapiens), sequence (P53778 whole entry): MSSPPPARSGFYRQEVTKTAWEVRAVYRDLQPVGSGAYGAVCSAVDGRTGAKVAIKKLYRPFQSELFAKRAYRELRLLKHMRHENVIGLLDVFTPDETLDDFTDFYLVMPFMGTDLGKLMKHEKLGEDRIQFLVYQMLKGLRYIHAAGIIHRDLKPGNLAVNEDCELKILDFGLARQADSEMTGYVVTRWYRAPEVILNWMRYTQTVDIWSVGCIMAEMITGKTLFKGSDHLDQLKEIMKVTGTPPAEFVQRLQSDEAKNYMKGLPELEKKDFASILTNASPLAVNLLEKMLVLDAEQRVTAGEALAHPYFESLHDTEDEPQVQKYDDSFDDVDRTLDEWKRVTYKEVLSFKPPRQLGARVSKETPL
Mitogen-activated protein kinase 14 (Homo sapiens), sequence (Q16539 whole entry): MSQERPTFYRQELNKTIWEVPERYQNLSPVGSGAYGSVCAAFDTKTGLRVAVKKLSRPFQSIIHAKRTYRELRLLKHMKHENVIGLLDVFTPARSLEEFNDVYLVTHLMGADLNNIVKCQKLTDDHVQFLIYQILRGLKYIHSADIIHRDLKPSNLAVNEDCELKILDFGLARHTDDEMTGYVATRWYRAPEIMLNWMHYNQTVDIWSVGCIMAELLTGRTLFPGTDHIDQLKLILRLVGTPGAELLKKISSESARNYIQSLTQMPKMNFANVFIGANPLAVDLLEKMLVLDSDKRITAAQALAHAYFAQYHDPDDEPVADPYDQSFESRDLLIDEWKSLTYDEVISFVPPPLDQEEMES
Serine/threonine-protein kinase STK11 (Homo sapiens), sequence (Q15831 whole entry): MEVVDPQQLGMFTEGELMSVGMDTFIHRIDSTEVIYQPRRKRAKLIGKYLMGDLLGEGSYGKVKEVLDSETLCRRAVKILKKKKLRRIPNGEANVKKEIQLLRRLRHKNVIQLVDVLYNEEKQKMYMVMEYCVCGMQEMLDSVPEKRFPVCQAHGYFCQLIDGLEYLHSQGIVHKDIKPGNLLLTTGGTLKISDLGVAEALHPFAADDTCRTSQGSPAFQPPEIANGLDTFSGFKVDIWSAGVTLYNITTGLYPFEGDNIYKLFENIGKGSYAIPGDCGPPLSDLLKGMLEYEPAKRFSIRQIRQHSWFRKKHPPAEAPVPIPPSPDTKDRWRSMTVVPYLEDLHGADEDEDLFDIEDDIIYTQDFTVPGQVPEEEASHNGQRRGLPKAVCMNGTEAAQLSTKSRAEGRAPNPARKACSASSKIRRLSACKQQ
Mitogen-activated protein kinase kinase kinase 1 (Homo sapiens), sequence (Q13233 whole entry): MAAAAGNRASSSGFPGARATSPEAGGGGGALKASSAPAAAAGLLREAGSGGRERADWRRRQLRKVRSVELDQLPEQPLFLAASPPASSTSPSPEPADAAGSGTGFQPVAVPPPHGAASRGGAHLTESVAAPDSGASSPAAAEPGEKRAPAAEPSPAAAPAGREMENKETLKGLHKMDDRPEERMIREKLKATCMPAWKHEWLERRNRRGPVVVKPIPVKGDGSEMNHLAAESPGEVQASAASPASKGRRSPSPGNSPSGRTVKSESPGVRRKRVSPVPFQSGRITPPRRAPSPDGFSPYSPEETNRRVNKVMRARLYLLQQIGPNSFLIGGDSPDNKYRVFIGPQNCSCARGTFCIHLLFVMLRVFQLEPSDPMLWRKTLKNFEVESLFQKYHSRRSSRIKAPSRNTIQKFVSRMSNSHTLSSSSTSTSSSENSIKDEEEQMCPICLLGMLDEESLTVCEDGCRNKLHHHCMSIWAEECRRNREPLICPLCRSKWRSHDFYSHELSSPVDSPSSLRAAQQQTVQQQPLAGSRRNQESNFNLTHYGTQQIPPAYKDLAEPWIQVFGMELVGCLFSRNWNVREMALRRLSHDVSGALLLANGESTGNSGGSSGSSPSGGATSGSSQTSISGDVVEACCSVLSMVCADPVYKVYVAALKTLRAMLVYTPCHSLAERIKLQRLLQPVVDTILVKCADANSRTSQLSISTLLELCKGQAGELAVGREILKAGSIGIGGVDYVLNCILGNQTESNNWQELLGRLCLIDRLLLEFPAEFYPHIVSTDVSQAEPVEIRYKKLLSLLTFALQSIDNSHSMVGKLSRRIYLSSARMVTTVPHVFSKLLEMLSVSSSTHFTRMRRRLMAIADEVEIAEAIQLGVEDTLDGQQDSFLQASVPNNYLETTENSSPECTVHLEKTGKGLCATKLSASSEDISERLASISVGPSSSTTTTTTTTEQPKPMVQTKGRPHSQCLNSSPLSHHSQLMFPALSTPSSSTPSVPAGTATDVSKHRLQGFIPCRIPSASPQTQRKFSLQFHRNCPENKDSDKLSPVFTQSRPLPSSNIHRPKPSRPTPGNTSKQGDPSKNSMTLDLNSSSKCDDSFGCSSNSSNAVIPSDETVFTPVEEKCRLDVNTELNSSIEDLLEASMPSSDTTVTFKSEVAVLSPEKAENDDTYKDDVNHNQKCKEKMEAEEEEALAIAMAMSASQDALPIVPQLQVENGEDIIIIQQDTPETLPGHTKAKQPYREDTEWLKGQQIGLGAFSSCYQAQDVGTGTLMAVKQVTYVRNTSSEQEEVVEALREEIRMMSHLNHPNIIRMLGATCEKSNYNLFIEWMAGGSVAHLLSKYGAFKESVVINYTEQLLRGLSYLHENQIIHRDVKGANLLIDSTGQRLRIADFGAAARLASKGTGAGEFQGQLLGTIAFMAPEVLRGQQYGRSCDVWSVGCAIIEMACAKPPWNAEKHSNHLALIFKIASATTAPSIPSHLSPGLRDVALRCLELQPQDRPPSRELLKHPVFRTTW
Serine/threonine-protein kinase MARK2 (Homo sapiens), sequence (Q7KZI7 whole entry): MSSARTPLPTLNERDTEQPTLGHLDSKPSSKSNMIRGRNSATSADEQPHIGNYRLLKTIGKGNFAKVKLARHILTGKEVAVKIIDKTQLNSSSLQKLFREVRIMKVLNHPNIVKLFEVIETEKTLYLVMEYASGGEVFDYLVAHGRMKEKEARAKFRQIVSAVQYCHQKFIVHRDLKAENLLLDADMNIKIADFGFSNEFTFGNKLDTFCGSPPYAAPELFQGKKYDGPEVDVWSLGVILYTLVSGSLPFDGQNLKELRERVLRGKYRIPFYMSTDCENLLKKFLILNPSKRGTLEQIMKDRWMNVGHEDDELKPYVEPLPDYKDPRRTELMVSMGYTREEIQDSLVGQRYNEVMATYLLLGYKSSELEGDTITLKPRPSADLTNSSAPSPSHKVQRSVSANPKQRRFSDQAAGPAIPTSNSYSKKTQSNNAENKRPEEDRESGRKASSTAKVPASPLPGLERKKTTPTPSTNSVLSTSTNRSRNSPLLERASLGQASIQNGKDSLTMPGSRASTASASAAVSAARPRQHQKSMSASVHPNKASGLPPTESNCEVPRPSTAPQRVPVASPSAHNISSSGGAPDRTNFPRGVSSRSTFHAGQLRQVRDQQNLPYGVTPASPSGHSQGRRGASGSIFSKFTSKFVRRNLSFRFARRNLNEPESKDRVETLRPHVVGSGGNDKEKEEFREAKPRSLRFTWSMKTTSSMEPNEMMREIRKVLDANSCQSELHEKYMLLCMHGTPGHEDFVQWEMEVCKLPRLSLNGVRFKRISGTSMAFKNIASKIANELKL
Receptor-interacting serine/threonine-protein kinase 2 (Homo sapiens), sequence (O43353 whole entry): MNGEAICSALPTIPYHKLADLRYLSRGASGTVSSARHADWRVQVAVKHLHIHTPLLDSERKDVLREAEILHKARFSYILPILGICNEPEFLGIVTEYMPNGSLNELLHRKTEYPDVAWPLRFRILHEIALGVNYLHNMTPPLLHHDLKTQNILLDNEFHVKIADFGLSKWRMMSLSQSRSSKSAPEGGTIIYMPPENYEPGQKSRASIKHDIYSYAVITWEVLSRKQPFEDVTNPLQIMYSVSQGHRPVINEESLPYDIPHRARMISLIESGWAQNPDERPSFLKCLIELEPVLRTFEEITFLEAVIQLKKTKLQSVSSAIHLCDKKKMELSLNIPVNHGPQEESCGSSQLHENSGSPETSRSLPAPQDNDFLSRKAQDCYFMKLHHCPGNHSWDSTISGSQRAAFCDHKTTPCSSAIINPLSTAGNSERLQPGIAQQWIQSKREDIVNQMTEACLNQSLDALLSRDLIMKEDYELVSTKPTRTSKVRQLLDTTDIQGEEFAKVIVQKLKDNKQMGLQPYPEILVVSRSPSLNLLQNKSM

In the case of `N#Cc1cnc(Nc2cc(NC[C@H]3CNCCO3)c(C(F)(F)F)cn2)cn1` [SRA-737], the Activity [1] is reported as 54%, the Activity [2] is reported as 44% and the Activity (Mus musculus) is reported as “inactive”. It also gave an Activity [3] of 13%, an Activity [4] of 95% and an Activity [5] of 107%. The Activity [6] was 102%, the Activity [7] was 101% and the Activity [8] was 71%. The Activity [9] was 111%, the Activity [10] was 81% and the Activity [11] was “Non-Toxic”. For the same compound, the Activity [12] was 110%, the Activity [13] was 97.5% and the Activity [14] was 103%. The Activity (HT-29) was “Active”, the Activity [15] was 78% and the Activity (Homo sapiens [16]) was 32%. For the same compound, the Activity [17] was 6%, the Activity [18] was 120% and the inhibition (Homo sapiens [19]) was 68%. The AUC(0-t) [20] was 222 µM·h, the Activity [21] was 77% and the Activity [22] was 21%. For the same compound, the Activity [23] was “Toxic”, the IC50 [24] was 15.8 µM and the Activity [25] was 44%. The Activity [26] was 92%, the Activity [27] was 77% and the Activity [28] was 7%.
